# Assay results as given in ChEMBL document CHEMBL4152382, “Discovery of Tarantula Venom-Derived NaV1.7-Inhibitory JzTx-V Peptide 5-Br-Trp24 Analogue AM-6120 with Systemic Block of Histamine-Induced Pruritis” (J Med Chem, 2018).
# pIC50: −log10 of the molar value. Activity calls are given as the source filed them. No cut-off for these calls is given here.
# Key:
# [1] = biological target: Sodium channel protein type 9 subunit alpha (Homo sapiens, UniProt Q15858); assay: Inhibition of human Nav1.7 expressed in HEK293 cells at holding potential of -125 mV […] by patchxpress-based electrophysiology assay; type: cell-based
# [2] = biological target: Sodium channel protein type 4 subunit alpha (Homo sapiens, UniProt P35499); assay: Inhibition of human Nav1.4 expressed in HEK293 cells at holding potential of -125 mV […] by patchxpress-based electrophysiology assay; type: cell-based
# [3] = biological target: Sodium channel protein type 8 subunit alpha (Homo sapiens, UniProt Q9UQD0); assay: Inhibition of human Nav1.6 expressed in HEK293 cells at holding potential of -125 mV […] by patchxpress-based electrophysiology assay; type: cell-based
# [4] = biological target: Sodium channel protein type 5 subunit alpha (Homo sapiens, UniProt Q14524); assay: Inhibition of human Nav1.5 expressed in HEK293 cells at holding potential of […] after 10 mins by patchxpress-based electrophysiology assay; type: cell-based
# [5] = biological target: Sodium channel protein type 10 subunit alpha (Homo sapiens, UniProt Q9Y5Y9); assay: Inhibition of human Nav1.8 expressed in HEK293 cells after 10 mins by patchxpress-based electrophysiology; type: cell-based
# [6] = AUCt in C57/BL6 mouse at 2 mg/kg, sc by LC-MS/MS analysis; type: ADME, organism-based; conditions: in vivo
# In short: (§1)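 Male C57Bl/6 mice, n = 3 per time point, given a single 2 mg/kg subcutaneous dose. Plasma levels were quantified by LC-MS/MS over time, and pharmacokinetic parameters were derived from the plasma profiles. Data are reported as mean ± SEM for each time point.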
# [7] = Apparent […] clearance in C57/BL6 mouse at 2 mg/kg, sc by LC-MS/MS analysis; type: ADME, organism-based; conditions: in vivo; in short: as §1
# [8] = Cmax in C57/BL6 mouse at 2 mg/kg, sc by LC-MS/MS analysis; type: ADME, organism-based; parameters: dose 2 mg/kg, route subcutaneous; conditions: in vivo; in short: as §1
# [9] = MRT in C57/BL6 mouse at 2 mg/kg, sc by LC-MS/MS analysis; type: ADME, organism-based; conditions: in vivo; in short: as §1
# [10] = Half life in C57/BL6 mouse at 2 mg/kg, sc by LC-MS/MS analysis; type: ADME, organism-based; conditions: in vivo; in short: as §1
# [11] = Tmax in C57/BL6 mouse at 2 mg/kg, sc by LC-MS/MS analysis; type: ADME, organism-based; conditions: in vivo; in short: as §1
# Mus musculus [12] = assay: Volume of distribution at steady state in C57/BL6 mouse at 2 mg/kg, sc by LC-MS/MS analysis; type: ADME, organism-based; conditions: in vivo; in short: as §1
# [13] = Plasma concentration in C57/BL6 mouse at 2 mg/kg, sc after 30 mins by LC-MS/MS analysis; type: ADME, organism-based; conditions: in vivo, 0.5 h; in short: as §1
# [14] = biological target: T1, Sodium channel protein type 9 subunit alpha (Mus musculus, UniProt Q62205); assay: Inhibition of Nav1.7 in C57/BL6 mouse DRG neurons assessed as reduction in TTX sensitive sodium channel-mediated currents by whole cell manual patch clamp assay
# Mus musculus [15] = assay: In vivo inhibition of Nav1.7 in C57/BL6 mouse model of histamine-induced pruritis assessed as reduction in scratching bouts at 1 mg/kg, sc dosed 2 hrs before histamine challenge and measured for 15 mins relative to control; type: functional
# In short: (§2)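 Male C57Bl/6 mice aged 8–10 weeks; nape shaved under 3% isoflurane the day before, with 15 min chamber acclimation. Peptide given sc 2 h before intradermal histamine dichloride (8.15 mM, 100 μL); vehicle was PBS with 1% MSA. Scratch bouts video-recorded for 15 min, blinded scoring; n = 8–10 per group; one-way ANOVA with Dunnett's test versus vehicle.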
# [16] = Ratio of plasma concentration in C57/BL6 mouse model of histamine-induced pruritis at 1 mg/kg, sc to IC50 for Nav1.7 in C57/BL6 mouse DRG neurons by whole cell manual patch clamp assay; type: ADME, organism-based; conditions: in vivo
# Mus musculus [17] = assay: Toxicity in C57/BL6 mouse assessed as effect on locomotor activity at 1 mg/kg, sc by open field assay; type: organism-based; conditions: in vivo
# Mus musculus [18] = assay: In vivo inhibition of Nav1.7 in C57/BL6 mouse model of histamine-induced pruritis assessed as reduction in scratching bouts at 10 mg/kg, […] dosed 2 hrs before histamine challenge and measured for 15 mins relative to control; type: functional
# [19] = Inhibition of TTX-resistant sodium channel-mediated currents in C57/BL6 mouse DRG neurons by whole cell manual patch clamp assay; conditions: C57/BL6, DRG neuron
# [20] = biological target: T1, Sodium channel protein type 9 subunit alpha; assay: Inhibition of mouse Nav1.7 expressed in HEK293 cells after 10 mins by patchxpress-based electrophysiology; type: cell-based
# Mus musculus [21] = assay: In vivo inhibition of Nav1.7 in C57/BL6 mouse model of histamine-induced pruritis assessed as reduction in scratching bouts at 0.5 mg/kg, sc dosed 2 hrs before histamine challenge and measured for 15 mins relative to control; type: functional; in short: as §2
# Mus musculus [22] = assay: In vivo inhibition of Nav1.7 in C57/BL6 mouse model of histamine-induced pruritis assessed as reduction in scratching bouts at 2 mg/kg, sc dosed 2 hrs before histamine challenge and measured for 15 mins relative to control; type: functional; in short: as §2
# [23] = Plasma concentration in C57/BL6 mouse model of histamine-induced pruritis at 0.5 mg/kg, sc; type: ADME, organism-based; conditions: in vivo
# In short: (§3)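 Dosing was 2 h before an intradermal nape injection of histamine (8.15 mM, 100 μL). Scratching was videorecorded for 15 min by blinded experimenters, and peptide plasma concentrations were analysed from the same study.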
# [24] = Plasma concentration in C57/BL6 mouse model of histamine-induced pruritis at 1 mg/kg, sc; type: ADME, organism-based; conditions: in vivo; in short: as §3
# [25] = Plasma concentration in C57/BL6 mouse model of histamine-induced pruritis at 2 mg/kg, sc; type: ADME, organism-based; conditions: in vivo; in short: as §3
# [26] = Ratio of plasma concentration in C57/BL6 mouse model of histamine-induced pruritis at 0.5 mg/kg, sc to IC50 for Nav1.7 in C57/BL6 mouse DRG neurons by whole cell manual patch clamp assay; type: ADME, organism-based; conditions: in vivo
# [27] = Ratio of plasma concentration in C57/BL6 mouse model of histamine-induced pruritis at 2 mg/kg, sc to IC50 for Nav1.7 in C57/BL6 mouse DRG neurons by whole cell manual patch clamp assay; type: ADME, organism-based; conditions: in vivo
# Mus musculus [28] = assay: Toxicity in C57/BL6 mouse assessed as effect on locomotor activity at 2 mg/kg, sc by open field assay; type: organism-based; conditions: in vivo
# T1 sequence (Q62205 whole entry): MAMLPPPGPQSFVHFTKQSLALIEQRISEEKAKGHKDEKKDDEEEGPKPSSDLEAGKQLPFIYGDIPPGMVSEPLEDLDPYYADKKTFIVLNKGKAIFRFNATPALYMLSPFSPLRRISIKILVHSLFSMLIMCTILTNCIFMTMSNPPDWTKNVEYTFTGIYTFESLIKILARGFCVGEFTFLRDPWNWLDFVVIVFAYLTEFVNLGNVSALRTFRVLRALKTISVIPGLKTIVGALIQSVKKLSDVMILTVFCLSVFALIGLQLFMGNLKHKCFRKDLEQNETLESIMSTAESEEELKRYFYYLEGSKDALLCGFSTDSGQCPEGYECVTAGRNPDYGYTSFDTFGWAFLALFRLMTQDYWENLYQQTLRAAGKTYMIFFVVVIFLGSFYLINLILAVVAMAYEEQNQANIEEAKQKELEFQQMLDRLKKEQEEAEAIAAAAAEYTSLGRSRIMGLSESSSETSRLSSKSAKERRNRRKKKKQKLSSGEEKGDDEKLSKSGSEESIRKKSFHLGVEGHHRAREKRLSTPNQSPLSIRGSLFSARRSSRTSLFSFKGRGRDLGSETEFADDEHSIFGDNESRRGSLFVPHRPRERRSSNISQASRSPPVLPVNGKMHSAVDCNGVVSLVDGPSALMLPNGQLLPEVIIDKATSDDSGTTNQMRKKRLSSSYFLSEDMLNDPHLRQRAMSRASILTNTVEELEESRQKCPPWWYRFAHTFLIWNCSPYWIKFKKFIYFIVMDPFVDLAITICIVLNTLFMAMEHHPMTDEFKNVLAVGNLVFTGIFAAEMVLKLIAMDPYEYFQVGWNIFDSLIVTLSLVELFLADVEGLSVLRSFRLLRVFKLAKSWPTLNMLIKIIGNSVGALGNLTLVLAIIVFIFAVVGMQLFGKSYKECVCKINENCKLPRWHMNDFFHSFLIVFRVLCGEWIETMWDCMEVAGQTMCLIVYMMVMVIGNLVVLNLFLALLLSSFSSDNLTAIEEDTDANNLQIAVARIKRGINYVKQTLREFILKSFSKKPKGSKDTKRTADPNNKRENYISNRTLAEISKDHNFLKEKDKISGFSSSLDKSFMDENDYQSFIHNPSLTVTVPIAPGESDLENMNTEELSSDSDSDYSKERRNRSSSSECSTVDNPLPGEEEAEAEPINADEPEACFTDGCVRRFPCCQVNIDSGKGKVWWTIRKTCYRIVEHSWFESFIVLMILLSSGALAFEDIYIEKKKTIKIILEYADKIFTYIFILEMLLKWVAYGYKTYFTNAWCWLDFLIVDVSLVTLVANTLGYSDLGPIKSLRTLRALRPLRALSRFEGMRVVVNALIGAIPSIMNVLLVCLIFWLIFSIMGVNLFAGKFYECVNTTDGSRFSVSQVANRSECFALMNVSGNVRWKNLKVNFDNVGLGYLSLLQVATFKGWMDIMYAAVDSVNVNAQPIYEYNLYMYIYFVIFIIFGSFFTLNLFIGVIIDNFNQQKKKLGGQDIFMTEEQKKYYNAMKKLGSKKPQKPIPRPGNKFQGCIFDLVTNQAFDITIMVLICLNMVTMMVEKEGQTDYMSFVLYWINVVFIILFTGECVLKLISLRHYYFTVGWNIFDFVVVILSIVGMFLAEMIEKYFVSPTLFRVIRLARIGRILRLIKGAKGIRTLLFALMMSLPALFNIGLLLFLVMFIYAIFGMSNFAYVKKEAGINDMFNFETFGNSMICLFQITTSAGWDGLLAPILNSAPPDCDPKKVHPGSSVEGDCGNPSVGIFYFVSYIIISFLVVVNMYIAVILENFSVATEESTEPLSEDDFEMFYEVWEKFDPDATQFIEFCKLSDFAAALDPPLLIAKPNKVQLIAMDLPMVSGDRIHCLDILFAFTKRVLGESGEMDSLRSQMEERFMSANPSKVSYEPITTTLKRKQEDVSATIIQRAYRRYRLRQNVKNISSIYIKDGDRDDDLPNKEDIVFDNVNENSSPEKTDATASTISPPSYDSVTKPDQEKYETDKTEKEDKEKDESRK
# Sequence of Sodium channel protein type 5 subunit alpha (Q14524 whole entry): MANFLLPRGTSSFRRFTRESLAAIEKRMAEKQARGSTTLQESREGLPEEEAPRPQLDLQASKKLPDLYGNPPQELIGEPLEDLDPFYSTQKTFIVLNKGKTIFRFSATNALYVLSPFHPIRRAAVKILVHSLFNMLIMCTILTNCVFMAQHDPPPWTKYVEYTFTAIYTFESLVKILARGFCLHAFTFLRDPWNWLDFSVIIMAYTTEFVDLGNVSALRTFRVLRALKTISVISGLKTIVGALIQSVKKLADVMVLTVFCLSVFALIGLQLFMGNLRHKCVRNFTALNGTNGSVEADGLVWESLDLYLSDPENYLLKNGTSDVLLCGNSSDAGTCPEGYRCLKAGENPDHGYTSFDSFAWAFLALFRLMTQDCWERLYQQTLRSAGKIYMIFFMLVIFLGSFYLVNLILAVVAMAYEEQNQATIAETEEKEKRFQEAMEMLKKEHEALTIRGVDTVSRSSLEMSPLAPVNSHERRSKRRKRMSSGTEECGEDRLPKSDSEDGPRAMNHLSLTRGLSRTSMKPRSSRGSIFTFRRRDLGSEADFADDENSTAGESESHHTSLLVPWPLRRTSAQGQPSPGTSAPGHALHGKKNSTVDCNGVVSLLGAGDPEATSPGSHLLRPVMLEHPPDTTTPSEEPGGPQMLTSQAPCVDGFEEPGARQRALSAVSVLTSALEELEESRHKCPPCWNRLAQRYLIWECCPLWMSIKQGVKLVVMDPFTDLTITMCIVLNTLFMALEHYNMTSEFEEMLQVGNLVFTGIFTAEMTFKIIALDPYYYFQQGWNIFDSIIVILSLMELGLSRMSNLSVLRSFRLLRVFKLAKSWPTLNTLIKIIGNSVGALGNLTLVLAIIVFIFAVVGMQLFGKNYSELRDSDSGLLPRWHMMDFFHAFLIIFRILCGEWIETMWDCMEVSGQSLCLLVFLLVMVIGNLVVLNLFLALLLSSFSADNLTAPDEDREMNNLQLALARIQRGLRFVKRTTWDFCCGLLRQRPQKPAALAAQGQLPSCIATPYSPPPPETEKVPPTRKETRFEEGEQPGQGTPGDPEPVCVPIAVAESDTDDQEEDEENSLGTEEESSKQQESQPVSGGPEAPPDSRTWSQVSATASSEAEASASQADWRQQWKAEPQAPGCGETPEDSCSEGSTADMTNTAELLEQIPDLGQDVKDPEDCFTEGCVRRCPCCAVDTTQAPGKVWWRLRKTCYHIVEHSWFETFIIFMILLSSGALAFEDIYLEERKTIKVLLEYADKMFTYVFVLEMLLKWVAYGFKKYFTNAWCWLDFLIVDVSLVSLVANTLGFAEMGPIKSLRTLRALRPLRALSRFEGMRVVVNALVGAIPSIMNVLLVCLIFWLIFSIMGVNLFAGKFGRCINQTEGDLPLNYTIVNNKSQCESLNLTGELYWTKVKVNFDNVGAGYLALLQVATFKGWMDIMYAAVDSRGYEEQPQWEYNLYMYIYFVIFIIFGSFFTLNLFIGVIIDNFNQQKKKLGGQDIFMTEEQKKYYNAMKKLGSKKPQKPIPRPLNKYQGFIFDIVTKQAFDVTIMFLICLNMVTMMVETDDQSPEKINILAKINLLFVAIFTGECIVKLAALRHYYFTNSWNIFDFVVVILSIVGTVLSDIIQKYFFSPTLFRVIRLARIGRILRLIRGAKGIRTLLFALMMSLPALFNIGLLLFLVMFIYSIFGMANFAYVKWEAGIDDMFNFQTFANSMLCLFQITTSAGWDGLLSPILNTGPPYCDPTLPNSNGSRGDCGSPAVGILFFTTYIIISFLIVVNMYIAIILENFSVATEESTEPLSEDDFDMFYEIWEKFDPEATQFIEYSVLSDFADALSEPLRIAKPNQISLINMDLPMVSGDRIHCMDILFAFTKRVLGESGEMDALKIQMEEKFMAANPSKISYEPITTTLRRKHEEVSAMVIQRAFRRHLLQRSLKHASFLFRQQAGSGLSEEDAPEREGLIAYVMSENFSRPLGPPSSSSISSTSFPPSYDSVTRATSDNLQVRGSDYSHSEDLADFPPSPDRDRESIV
SMILES,pIC50 [1],pIC50 [2],pIC50 [3],pIC50 [4],pIC50 [5],AUC(0-t) [6] [µM·h],CL/F [7] [mL/min/kg],Cmax [8] [nM],MRT [9] [h],half-life [10] [h],Tmax [11] [h],Vdss (Mus musculus [12]) [L/kg],Drug uptake [13],pIC50 [14],Ratio [16],also measured
C#CC[C@H](N)C(=O)N[C@@H](Cc1ccc(O)cc1)C(=O)N[C@H]1CSSC[C@@H]2NC(=O)[C@@H]3CSSC[C@@H](C(=O)N[C@@H](CCCNC(=N)N)C(=O)N[C@@H](CCCCN)C(=O)N[C@@H](CCC(=O)O)C(=O)N[C@H](C(N)=O)[C@@H](C)CC)NC(=O)[C@H](Cc4c[nH]c5ccc(Br)cc45)NC(=O)[C@H](CC(C)C)NC(=O)[C@H](CCCCN)NC(=O)[C@H](CSSC[C@H](NC(=O)[C@H]([C@@H](C)O)NC(=O)[C@H](Cc4c[nH]c5ccccc45)NC(=O)[C@H](CCCC)NC(=O)[C@H](Cc4c[nH]c5ccccc45)NC(=O)[C@H](CCCCN)NC(=O)[C@H](CCC(N)=O)NC1=O)C(=O)N[C@@H](CC(=O)O)C(=O)N[C@@H](CO)C(=O)N[C@@H](CCCCN)C(=O)N[C@@H](CCCNC(=N)N)C(=O)N[C@@H](C)C(=O)N3)NC(=O)[C@H](CCCNC(=N)N)NC(=O)[C@H](CC(C)C)NC(=O)CNC(=O)[C@H](CCC(=O)O)NC2=O,9.59,7.28,7.18,6.59,6.29,3.44,2.57,892,3.55,2.38,0.5,0.547,Active,–,–,–
C#CC[C@H](N)C(=O)N[C@@H](Cc1ccc(O)cc1)C(=O)N[C@H]1CSSC[C@@H]2NC(=O)[C@@H]3CSSC[C@@H](C(=O)N[C@@H](CCCNC(=N)N)C(=O)N[C@@H](CCCCN)C(=O)N[C@@H](CCC(=O)O)C(=O)N[C@H](C(N)=O)[C@@H](C)CC)NC(=O)[C@H](Cc4c[nH]c5ccccc45)NC(=O)[C@H](CC(C)C)NC(=O)[C@H](CCCCN)NC(=O)[C@H](CSSC[C@H](NC(=O)[C@H]([C@@H](C)O)NC(=O)[C@H](Cc4c[nH]c5ccccc45)NC(=O)[C@H](CCCC)NC(=O)[C@H](Cc4c[nH]c5ccccc45)NC(=O)[C@H](CCCCN)NC(=O)[C@H](CCC(N)=O)NC1=O)C(=O)N[C@@H](CC(=O)O)C(=O)N[C@@H](CO)C(=O)N[C@@H](CCCCN)C(=O)N[C@@H](CCCNC(=N)N)C(=O)N[C@@H](C)C(=O)N3)NC(=O)[C@H](CCCNC(=N)N)NC(=O)[C@H](CC(C)C)NC(=O)CNC(=O)[C@H](CCC(=O)O)NC2=O,9.30,–,–,5.51,< 6.00,–,–,–,–,–,–,–,–,8.05,6.5,Activity (Mus musculus [15]): inactive; Activity (Mus musculus [17]): Non-Toxic
CN(C)CCOC(c1ccccc1)c1ccccc1 [DIPHENHYDRAMINE],–,–,–,–,–,–,–,–,–,–,–,–,–,–,–,inhibition in vivo at 10 mg/kg (Mus musculus [18]): 89.7%
C#CC[C@H](NC(=O)[C@@H](N)CCC(=O)O)C(=O)N[C@H]1CSSC[C@@H]2NC(=O)[C@@H]3CSSC[C@@H](C(=O)N[C@@H](CCCNC(=N)N)C(=O)N[C@@H](CCCCN)C(=O)N[C@@H](CCC(=O)O)C(=O)N[C@H](C(N)=O)[C@@H](C)CC)NC(=O)[C@H](Cc4c[nH]c5ccc(Br)cc45)NC(=O)[C@H](CC(C)C)NC(=O)[C@H](CCCCN)NC(=O)[C@H](CSSC[C@H](NC(=O)[C@H]([C@@H](C)O)NC(=O)[C@H](Cc4c[nH]c5ccccc45)NC(=O)[C@H](CCCC)NC(=O)[C@H](Cc4c[nH]c5ccccc45)NC(=O)[C@H](CCCCN)NC(=O)[C@H](CCC(N)=O)NC1=O)C(=O)N[C@@H](CC(=O)O)C(=O)N[C@@H](CO)C(=O)N[C@@H](C)C(=O)N[C@@H](CCCNC(=N)N)C(=O)N[C@@H](C)C(=O)N3)NC(=O)[C@H](CCCNC(=N)N)NC(=O)[C@H](CC(C)C)NC(=O)CNC(=O)[C@H](CCC(=O)O)NC2=O,9.10,6.98,6.98,5.18,< 6.00,4.5,2,1480,3.7,4.95,0.5,0.444,Active,8.29,59,pIC50 [19]: < 5.00; pIC50 [20]: 8.27; inhibition in vivo at 0.5 mg/kg (Mus musculus [21]): 7.3%; inhibition in vivo at 1 mg/kg (Mus musculus [15]): 22.5%; inhibition in vivo at 2 mg/kg (Mus musculus [22]): 88.9%; concentration [23]: 122 nM; concentration [24]: 300 nM; concentration [25]: 535 nM; Ratio [26]: 24; Ratio [27]: 105; Activity (Mus musculus [28]): Non-Toxic
